Measurements reported in ChEMBL document CHEMBL3808357, “Discovery of N-(3-((1-Isonicotinoylpiperidin-4-yl)oxy)-4-methylphenyl)-3-(trifluoromethyl)benzamide (CHMFL-KIT-110) as a Selective, Potent, and Orally Available Type II c-KIT Kinase Inhibitor for Gastrointestinal Stromal Tumors (GISTs)” (J Med Chem, 2016).
Activity calls are given as the source filed them. No cut-off for these calls is given here.

How the values were obtained:
[1] = tested on: Mast/stem cell growth factor receptor Kit (Homo sapiens), P10721 [N822K]; test: Inhibition of Tel-fused cKIT N822K mutant (unknown origin) transfected in mouse BAF3 cells assessed as decrease in cell proliferation after 72 hrs by celltiter-glo/CCK8 assay; format: cell-based
[2] = target: Mast/stem cell growth factor receptor Kit (Homo sapiens) (UniProt P10721); test: Inhibition of cKIT in human GIST882 cells assessed as suppression of STAT5 phosphorylation at Y694 up to 10 uM after 2 hrs by Western blot analysis; format: cell-based
[3] = tested on: Mast/stem cell growth factor receptor Kit (Homo sapiens), P10721 [T670I]; test: Inhibition of Tel-fused cKIT T670I mutant (unknown origin) transfected in mouse BAF3 cells assessed as decrease in cell proliferation after 72 hrs by celltiter-glo/CCK8 assay; format: cell-based
In short: (§1)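 Stable BaF3 lines made by retroviral transduction with mutagenized TEL-KIT MSCV vectors, puromycin selection 48 h, then gradual IL-3 withdrawal until IL-3-independent; grown in RPMI 1640 with 10% FBS. Cells at 1 to 3 × 10⁴ cells/mL exposed to a concentration series for 72 h; viability read by CellTiter-Glo luminescence or CCK-8 absorbance (450/655 nm); GI50 from triplicate testing.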

[4] = Antiproliferative activity against FLT3-ITD dependent human MOLM14 cells assessed as reduction in cell viability after 72 hrs by celltiter-glo/CCK8 assay; format: functional; settings: MOLM-14, 72 h
In short: (§2)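 Cells were seeded at 1 to 3 × 10⁴ cells/mL with serial compound concentrations and incubated 72 h at 37 °C, 5% CO₂. Viability was read by CellTiter-Glo luminescence or CCK-8 absorbance (450/655 nm). GI50 values are from triplicate testing. GIST-T1 and CHO were grown in DMEM/10% FBS; GIST-882, GIST-48B and MV4-11 in IMDM/10% FBS; other lines in RPMI 1640/10% FBS.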

[5] = target: Mast/stem cell growth factor receptor Kit (Homo sapiens) (UniProt P10721); test: Inhibition of cKIT in human GIST48B cells assessed as suppression of AKT phosphorylation at S473 up to 10 uM after 2 hrs by Western blot analysis; format: cell-based
Mus musculus = test: Toxicity in nu/nu mouse xenografted with human GISTT1 cells assessed as body weight change at 25 to 100 mg/kg/day administered through oral gavage after 21 days; format: organism-based; settings: in vivo, 504 h
In short: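 Female nu/nu mice, 6 weeks old, injected subcutaneously in the right flank with 5 million GIST-T1 cells in PBS/Matrigel 1:1. At tumor volume 100–200 mm³, randomized to groups of six; daily oral gavage of 25, 50 or 100 mg/kg/d or vehicle (0.5% methylcellulose/0.4% Tween80 in water). Body weight measured daily, normalized to initial weight; mean ± SEM.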

[6] = target: T1, Platelet-derived growth factor receptor beta (Homo sapiens, UniProt P09619); test: Inhibition of PDGFRbeta phosphorylation at Y857 in human GIST882 cells up to 10 uM after 2 hrs by Western blot analysis; format: cell-based
In short: (§3)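 Cells were washed in cold PBS, lysed in RIPA and immunoblotted for phospho and total proteins, including pPDGFRα Y849/PDGFRβ Y857 and β-actin.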

[7] = target: Mast/stem cell growth factor receptor Kit (Homo sapiens) (UniProt P10721); test: Inhibition of cKIT in human GIST882 cells assessed as suppression of AKT phosphorylation at S473 up to 10 uM after 2 hrs by Western blot analysis; format: cell-based
Rattus norvegicus = test: Apparent volume of distribution in Sprague-Dawley rat plasma at 10 mg/kg, po; format: ADME, organism-based; settings: in vivo
In short: (§4)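 Male Sprague-Dawley rats, 8 weeks old, fasted overnight, dosed iv or orally. Formulation was 5% DMSO/40% PEG400/55% saline at 1 mg/mL. Blood (~0.2 mL) was drawn from the jugular vein into heparin. Sampling: iv at 1 min to 8 h; oral at 5 min to 24 h. Plasma was separated by centrifugation at 2−8 °C and stored at −80 °C.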

[8] = target: T1, Platelet-derived growth factor receptor beta; test: Inhibition of PDGFRbeta phosphorylation at Y857 in human GIST48B cells up to 10 uM after 2 hrs by Western blot analysis; format: cell-based; in short: as §3
[9] = AUC(0 to t) in Sprague-Dawley rat plasma at 1 mg/kg, iv; format: ADME, organism-based; in short: as §4
[10] = target: Mast/stem cell growth factor receptor Kit (Homo sapiens) (UniProt P10721); test: Inhibition of cKIT autophosphorylation at Y719 in human GIST48B cells up to 10 uM after 2 hrs by Western blot analysis; format: cell-based
[11] = MRT(0 to t) in Sprague-Dawley rat plasma at 10 mg/kg, po; format: ADME, organism-based
In short: (§5)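 Male Sprague–Dawley rats, 8 weeks old, six in total, fasted overnight; compound dissolved in 5% DMSO/40% PEG400/55% saline (1 mg/mL dosing solution), given iv or orally. About 0.2 mL jugular blood taken with heparin at 1 min–8 h (iv) or 5 min–24 h (oral); plasma separated at 2–8 °C and stored at −80 °C before analysis.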

GISTT1 = test: Antitumor activity against human GISTT1 cells xenografted in nu/nu mouse assessed as suppression of proliferation at 25 to 100 mg/kg/day administered through oral gavage after 21 days by Ki67 assay; format: functional, organism-based
In short: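 Female nu/nu mice, 6 weeks old, received 5 × 10⁶ GIST-T1 cells in PBS/Matrigel (1:1) subcutaneously in the right flank. At 100−200 mm³, six mice per group were dosed daily by oral gavage at 25, 50 or 100 mg/kg/d in 0.5% methylcellulose/0.4% Tween80, or vehicle. Tumor volume was taken as (W²×L)/2, with body weight and tumor measured daily. Tumors were stained for Ki67 (IHC, 1:50 antibody) and by TUNEL.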

[12] = Tmax in Sprague-Dawley rat plasma at 10 mg/kg, po; format: ADME, organism-based; in short: as §5
[13] = target: Macrophage colony-stimulating factor 1 receptor (Homo sapiens, UniProt P07333); test: Inhibition of human wild type partial length CSF1R expressed in bacterial expression system assessed as residual activity at 1 uM by KinomeScan method
In short: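 KinomeScan competitive binding panel of 468 kinases and mutants, compound tested at 1 μM; read-out is percent activity remaining (binding relative to control).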

[14] = target: Mast/stem cell growth factor receptor Kit (Homo sapiens) (UniProt P10721); test: Inhibition in cKIT autophosphorylation at Y703 in human GISTT1 cells up to 10 uM after 2 hrs by Western blot analysis; format: cell-based; in short: as §3
[15] = Antiproliferative activity against mouse BAF3 cells; format: cell-based
[16] = Antiproliferative activity against CHL cells assessed as reduction in cell viability after 72 hrs by celltiter-glo/CCK8 assay; format: cell-based, Cricetulus griseus; settings: chinese hamster; in short: as §2
[17] = target: Mast/stem cell growth factor receptor Kit (Homo sapiens) (UniProt P10721); test: Inhibition of cKIT autophosphorylation at Y703 in human GIST48B cells up to 10 uM after 2 hrs by Western blot analysis; format: cell-based
[18] = Apparent volume of distribution in Sprague-Dawley rat plasma at 1 mg/kg, iv; format: ADME, organism-based; settings: read-out: Vz; in short: as §4
[19] = tested on: Mast/stem cell growth factor receptor Kit (Homo sapiens), P10721 [V654A]; test: Inhibition of Tel-fused cKIT V654A mutant (unknown origin) transfected in mouse BAF3 cells assessed as decrease in cell proliferation after 72 hrs by celltiter-glo/CCK8 assay; format: cell-based; in short: as §1
[20] = Antiproliferative activity against CHO cells assessed as reduction in cell viability after 72 hrs by celltiter-glo/CCK8 assay; format: cell-based, Cricetulus griseus; settings: chinese hamster; in short: as §2

Chain of Mast/stem cell growth factor receptor Kit (Homo sapiens) (P10721 whole entry, the tested form may be a part): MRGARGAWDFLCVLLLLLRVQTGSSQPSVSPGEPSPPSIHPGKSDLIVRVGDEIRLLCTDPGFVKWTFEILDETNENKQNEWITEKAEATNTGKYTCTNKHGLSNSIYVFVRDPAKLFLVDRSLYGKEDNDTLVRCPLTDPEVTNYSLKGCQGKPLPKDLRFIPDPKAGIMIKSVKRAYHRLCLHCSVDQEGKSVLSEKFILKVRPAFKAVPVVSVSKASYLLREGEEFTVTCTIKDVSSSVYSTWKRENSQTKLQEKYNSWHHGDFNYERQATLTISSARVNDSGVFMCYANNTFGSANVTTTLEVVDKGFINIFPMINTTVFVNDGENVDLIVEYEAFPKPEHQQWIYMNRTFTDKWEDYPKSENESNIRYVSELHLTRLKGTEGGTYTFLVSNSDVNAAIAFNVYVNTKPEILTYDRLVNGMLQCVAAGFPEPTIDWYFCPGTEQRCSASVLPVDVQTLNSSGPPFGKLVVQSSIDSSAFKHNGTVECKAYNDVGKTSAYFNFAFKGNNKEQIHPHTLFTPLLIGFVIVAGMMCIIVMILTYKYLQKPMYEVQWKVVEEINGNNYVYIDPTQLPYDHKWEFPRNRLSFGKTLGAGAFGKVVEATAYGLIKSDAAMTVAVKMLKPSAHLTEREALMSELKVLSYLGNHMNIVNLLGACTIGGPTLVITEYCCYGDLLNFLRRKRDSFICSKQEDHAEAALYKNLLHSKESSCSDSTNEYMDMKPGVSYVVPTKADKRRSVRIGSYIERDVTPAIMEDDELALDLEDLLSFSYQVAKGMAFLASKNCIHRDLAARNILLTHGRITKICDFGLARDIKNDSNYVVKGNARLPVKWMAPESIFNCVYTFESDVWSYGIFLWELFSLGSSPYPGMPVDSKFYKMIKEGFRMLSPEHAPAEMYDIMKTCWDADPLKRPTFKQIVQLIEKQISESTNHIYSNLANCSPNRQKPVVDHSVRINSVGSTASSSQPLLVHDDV
T1 sequence (P09619 whole entry): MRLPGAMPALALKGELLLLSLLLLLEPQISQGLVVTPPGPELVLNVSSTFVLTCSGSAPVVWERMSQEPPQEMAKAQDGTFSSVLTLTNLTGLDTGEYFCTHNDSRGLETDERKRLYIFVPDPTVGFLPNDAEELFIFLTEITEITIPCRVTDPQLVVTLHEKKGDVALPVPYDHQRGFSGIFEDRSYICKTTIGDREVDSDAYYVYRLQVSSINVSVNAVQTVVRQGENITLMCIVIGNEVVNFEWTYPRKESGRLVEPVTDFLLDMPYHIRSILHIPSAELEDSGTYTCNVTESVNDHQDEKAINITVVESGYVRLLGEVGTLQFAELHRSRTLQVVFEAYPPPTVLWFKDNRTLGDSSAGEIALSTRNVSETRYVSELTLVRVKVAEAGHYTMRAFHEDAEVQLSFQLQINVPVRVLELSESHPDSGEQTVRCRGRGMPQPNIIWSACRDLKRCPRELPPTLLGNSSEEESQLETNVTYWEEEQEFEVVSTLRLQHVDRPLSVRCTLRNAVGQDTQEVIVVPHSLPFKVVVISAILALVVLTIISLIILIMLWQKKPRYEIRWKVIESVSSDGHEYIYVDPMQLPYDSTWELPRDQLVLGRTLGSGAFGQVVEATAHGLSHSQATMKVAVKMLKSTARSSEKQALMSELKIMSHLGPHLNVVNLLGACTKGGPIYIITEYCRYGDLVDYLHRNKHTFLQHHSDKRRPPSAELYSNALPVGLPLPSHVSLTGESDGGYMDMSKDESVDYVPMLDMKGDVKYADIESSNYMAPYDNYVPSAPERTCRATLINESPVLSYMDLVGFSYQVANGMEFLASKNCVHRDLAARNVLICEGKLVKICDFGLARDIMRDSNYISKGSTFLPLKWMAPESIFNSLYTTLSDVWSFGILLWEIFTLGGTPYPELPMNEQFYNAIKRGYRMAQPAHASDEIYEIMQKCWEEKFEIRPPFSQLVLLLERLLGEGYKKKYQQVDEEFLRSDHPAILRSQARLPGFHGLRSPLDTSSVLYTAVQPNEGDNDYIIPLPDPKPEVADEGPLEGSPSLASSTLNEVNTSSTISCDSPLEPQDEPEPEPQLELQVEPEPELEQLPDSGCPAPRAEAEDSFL
Chain of Macrophage colony-stimulating factor 1 receptor (P07333 whole entry): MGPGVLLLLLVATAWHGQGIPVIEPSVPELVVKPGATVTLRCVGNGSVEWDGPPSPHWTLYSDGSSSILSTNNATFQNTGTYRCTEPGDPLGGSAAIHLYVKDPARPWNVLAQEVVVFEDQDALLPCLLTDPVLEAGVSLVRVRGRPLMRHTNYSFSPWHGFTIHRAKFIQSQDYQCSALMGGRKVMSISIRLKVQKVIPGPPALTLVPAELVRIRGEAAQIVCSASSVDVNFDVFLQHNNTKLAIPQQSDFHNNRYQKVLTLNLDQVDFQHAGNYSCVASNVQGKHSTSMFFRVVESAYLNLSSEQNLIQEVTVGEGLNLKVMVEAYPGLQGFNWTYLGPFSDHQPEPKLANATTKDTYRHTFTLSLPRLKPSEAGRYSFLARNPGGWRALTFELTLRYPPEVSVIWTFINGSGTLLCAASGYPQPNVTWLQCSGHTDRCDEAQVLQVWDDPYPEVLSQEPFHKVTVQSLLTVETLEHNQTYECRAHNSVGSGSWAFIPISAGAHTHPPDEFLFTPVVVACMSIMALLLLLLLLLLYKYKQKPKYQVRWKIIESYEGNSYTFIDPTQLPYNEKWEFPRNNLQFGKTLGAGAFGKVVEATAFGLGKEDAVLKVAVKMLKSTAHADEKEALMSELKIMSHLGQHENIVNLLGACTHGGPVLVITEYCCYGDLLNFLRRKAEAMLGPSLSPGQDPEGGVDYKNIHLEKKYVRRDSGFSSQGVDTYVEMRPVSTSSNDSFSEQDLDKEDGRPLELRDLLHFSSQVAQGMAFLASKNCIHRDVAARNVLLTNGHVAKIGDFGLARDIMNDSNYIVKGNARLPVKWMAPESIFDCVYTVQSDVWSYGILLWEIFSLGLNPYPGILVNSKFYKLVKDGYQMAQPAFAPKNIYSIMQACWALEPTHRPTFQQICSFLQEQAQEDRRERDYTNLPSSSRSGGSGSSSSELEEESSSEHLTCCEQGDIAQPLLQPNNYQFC
Chain of Mast/stem cell growth factor receptor Kit (Homo sapiens), P10721 [V654A] (P10721 whole entry V654A, the tested form may be a part): as the sequence (P10721 whole entry, the tested form may be a part) above, with V654A counted along it
Chain of Mast/stem cell growth factor receptor Kit (Homo sapiens), P10721 [N822K] (P10721 whole entry N822K, the tested form may be a part): as the sequence (P10721 whole entry, the tested form may be a part) above, with N822K counted along it
Chain of Mast/stem cell growth factor receptor Kit (Homo sapiens), P10721 [T670I] (P10721 whole entry T670I, the tested form may be a part): as the sequence (P10721 whole entry, the tested form may be a part) above, with T670I counted along it

GI50 [1]: 1.06 µM | inhibition [2]: Active | GI50 [3]: 8.24 µM | inhibition [5]: inactive | inhibition [6]: Active | inhibition [7]: Active | Vz (Rattus norvegicus): 76.407 L/kg | inhibition [8]: Active | AUC(0-t) [9]: 198 ng·h/mL | inhibition [10]: Active | MRT last [11]: 4.8 h | Tmax [12]: 0.5 h | Activity [13]: 0.6% | inhibition [14]: Active | inhibition [17]: Active | Vd [18]: 3.22 L/kg | GI50 [19]: 1.03 µM
Structure (SMILES): Cc1ccc(NC(=O)c2cccc(C(F)(F)F)c2)cc1OC1CCN(C(=O)c2ccncc2)CC1
GI50 [4]: > 10 µM | Activity (Mus musculus): Non-toxic | Activity (GISTT1): Active | GI50 [15]: > 10 µM | GI50 at 72 h [16]: > 10 µM | GI50 at 72 h [20]: > 10 µM
